Results published in ChEMBL document CHEMBL2429859, “Inhibiting aberrant signal transducer and activator of transcription protein activation with tetrapodal, small molecule Src homology 2 domain binders: promising agents against multiple myeloma” (J Med Chem, 2013).
Calls of active or inactive are those of the source. The calls are words filed in the database; no cut-off is given here.

What was measured:
[1] = test system: JJN-3; assay: Cytotoxicity against human JJN-3 cells assessed as inhibition of cell viability after 72 hrs by MTT assay; assay type: functional, cell-based
Procedure, shortened: (§1)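 Myeloma lines were seeded at 1-3 x 10^4 cells per well onto compound or vehicle, in triplicate, and cultured 72 h at 37 °C in 5% CO2. Viability was measured colorimetrically by MTT assay relative to DMSO control. EC50 was fitted to a standard dose-response curve where applicable.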

[2] = molecular target: T1, Signal transducer and activator of transcription 1-alpha/beta (Homo sapiens) (UniProt P42224); assay: Inhibition of IFNgamma-induced Stat1 phosphorylation in serum-starved human U937 cells at 10 to 20 uM incubated for 4 hrs prior to IFNgamma induction measured after 15 mins by phopsho-flow cytometric analysis; assay type: cell-based; conditions: U-937
T1 sequence (whole entry): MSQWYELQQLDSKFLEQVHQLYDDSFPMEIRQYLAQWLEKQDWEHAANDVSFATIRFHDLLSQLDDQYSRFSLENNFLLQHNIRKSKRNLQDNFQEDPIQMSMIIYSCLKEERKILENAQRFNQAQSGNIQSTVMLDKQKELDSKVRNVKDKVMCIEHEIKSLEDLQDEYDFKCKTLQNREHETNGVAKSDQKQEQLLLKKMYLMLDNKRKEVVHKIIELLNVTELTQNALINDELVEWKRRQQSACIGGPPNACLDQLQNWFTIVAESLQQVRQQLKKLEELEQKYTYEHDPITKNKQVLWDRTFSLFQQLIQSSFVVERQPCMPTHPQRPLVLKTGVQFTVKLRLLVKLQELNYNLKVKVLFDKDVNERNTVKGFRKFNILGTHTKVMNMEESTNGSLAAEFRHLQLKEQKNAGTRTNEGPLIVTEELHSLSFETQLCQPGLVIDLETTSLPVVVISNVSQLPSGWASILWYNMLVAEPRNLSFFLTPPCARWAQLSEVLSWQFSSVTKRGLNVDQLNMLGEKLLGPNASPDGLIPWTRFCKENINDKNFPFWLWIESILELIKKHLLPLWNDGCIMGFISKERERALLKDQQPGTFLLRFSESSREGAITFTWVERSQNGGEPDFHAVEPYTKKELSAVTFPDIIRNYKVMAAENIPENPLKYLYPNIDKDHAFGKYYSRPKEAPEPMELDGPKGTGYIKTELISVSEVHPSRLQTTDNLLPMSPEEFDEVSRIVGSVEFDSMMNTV
Procedure, shortened: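 Serum-starved U937 cells were pretreated with compound for 4 h, then stimulated 15 min with IL-6 (Stat3), GM-CSF (Stat5) or IFN (Stat1). Phosphorylation of each STAT was quantified by phospho-flow cytometry.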

[3] = test system: XG6; assay: Cytotoxicity against human XG6 cells assessed as inhibition of cell viability after 72 hrs by MTT assay; assay type: functional, cell-based; procedure, shortened: as §1
[4] = molecular target: T2, Signal transducer and activator of transcription 3 (Homo sapiens, UniProt P40763); assay: Inhibition of Stat3-mediated luciferase expression in human XG6 cells at 15 to 30 uM after 6 hrs relative to control; assay type: cell-based
Procedure, shortened: (§2)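 Myeloma cells stably carried a Stat3-driven firefly luciferase reporter (puromycin-selected) and a CMV-driven Renilla luciferase internal control (hygromycin-selected), each selected for 2 weeks. After drug treatment, dual luciferase activity was read as relative luciferase units, firefly/Renilla.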

[5] = molecular target: T2, Signal transducer and activator of transcription 3; assay: Inhibition of Stat3 in human JJN-3 cells assessed as downregulation of c-Myc protein expression after 6 hrs by Western blot analysis; assay type: cell-based
Procedure, shortened: (§3)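 Treated cells were washed in cold PBS and lysed 30 min on ice in Tris-HCl pH 7.4/NaCl/EDTA/1% NP-40 with PMSF, vanadate and protease inhibitors. Lysates were Bradford-normalized, and 10-30 µg protein was run on 7-10% SDS-PAGE and transferred to PVDF. Blots were blocked in 5% BSA/TBST, probed overnight at 4 °C, then with HRP secondary, and detected by ECL.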

[6] = test system: XG6; assay: Induction of apoptosis in human XG6 cells at 10 to 20 uM by annexin V/propidium iodide staining-based flow cytometric analysis; assay type: functional, cell-based
Procedure, shortened: (§4)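 Apoptosis was measured by flow cytometry of Annexin V and propidium iodide staining. Viable, early apoptotic and late apoptotic cells were scored by quadrant, with time points at 24 and 48 h.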

[7] = molecular target: T3, Signal transducer and activator of transcription 1-alpha/beta (Homo sapiens, UniProt P42224); assay: Binding affinity to Stat1 (unknown origin) using 5-FAM-GpYLPQTV-NH2 as probe assessed as phosphopetide complex formation after 30 mins by fluorescence polarization assay
T3 sequence (P42224 whole entry): T1 sequence (whole entry)
Procedure, shortened: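 Fluorescence polarization. Recombinant STAT protein was incubated with the 5-FAM-GpYLPQTV-NH2 peptide probe and inhibitor for 30 min. Polarized fluorescence was plotted against inhibitor concentration, and IC50 was obtained by fitting a dose-response curve.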

[8] = Cytotoxicity against CD138-negative BMNC isolated from multiple myeloma patient assessed as cell viability at > 20 uM; conditions: human
Procedure, shortened: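 Bone marrow mononuclear cells were isolated by Ficoll-Paque separation from 6 myeloma patient aspirates, cultured, and treated with compound. Cells were stained for CD138 and Annexin V, and the decrease in CD138+ (myeloma) and CD138- (non-myeloma) populations was reported.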

[9] = molecular target: T2, Signal transducer and activator of transcription 3; assay: Inhibition of Stat3-mediated luciferase expression in human 8226 cells at 15 to 30 uM after 6 hrs relative to control; assay type: cell-based; procedure, shortened: as §2
[10] = molecular target: Tyrosine-protein kinase JAK2 (Homo sapiens) (UniProt O60674); assay: Inhibition of JAK2 JH1 domain (unknown origin) assessed as residual activity at 5 uM relative to control
Procedure, shortened: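 Kinase profiling used a KinomeScan at 5 µM across 132 kinases, including 37 with SH2 domains.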

[11] = test system: JJN-3; assay: Induction of apoptosis in human JJN-3 cells at 10 to 20 uM by annexin V/propidium iodide staining-based flow cytometric analysis; assay type: functional, cell-based; procedure, shortened: as §4
[12] = test system: JJN-3; assay: Induction of apoptosis in human JJN-3 cells at 10 to 15 uM by annexin V/propidium iodide staining-based flow cytometric analysis; assay type: functional, cell-based; procedure, shortened: as §4
[13] = molecular target: T2, Signal transducer and activator of transcription 3; assay: Inhibition of Stat3-mediated luciferase expression in human XG6 cells at 7.5 to 15 uM after 6 hrs relative to control; assay type: cell-based; procedure, shortened: as §2
[14] = test system: JJN-3; assay: Induction of apoptosis in human JJN-3 cells assessed as induction of PARP cleavage at 5 to 10 uM by Western blot analysis; assay type: functional, cell-based; procedure, shortened: as §3
[15] = test system: XG6; assay: Induction of apoptosis in human XG6 cells at 10 to 15 uM by annexin V/propidium iodide staining-based flow cytometric analysis; assay type: functional, cell-based; procedure, shortened: as §4

T2 sequence (P40763 whole entry): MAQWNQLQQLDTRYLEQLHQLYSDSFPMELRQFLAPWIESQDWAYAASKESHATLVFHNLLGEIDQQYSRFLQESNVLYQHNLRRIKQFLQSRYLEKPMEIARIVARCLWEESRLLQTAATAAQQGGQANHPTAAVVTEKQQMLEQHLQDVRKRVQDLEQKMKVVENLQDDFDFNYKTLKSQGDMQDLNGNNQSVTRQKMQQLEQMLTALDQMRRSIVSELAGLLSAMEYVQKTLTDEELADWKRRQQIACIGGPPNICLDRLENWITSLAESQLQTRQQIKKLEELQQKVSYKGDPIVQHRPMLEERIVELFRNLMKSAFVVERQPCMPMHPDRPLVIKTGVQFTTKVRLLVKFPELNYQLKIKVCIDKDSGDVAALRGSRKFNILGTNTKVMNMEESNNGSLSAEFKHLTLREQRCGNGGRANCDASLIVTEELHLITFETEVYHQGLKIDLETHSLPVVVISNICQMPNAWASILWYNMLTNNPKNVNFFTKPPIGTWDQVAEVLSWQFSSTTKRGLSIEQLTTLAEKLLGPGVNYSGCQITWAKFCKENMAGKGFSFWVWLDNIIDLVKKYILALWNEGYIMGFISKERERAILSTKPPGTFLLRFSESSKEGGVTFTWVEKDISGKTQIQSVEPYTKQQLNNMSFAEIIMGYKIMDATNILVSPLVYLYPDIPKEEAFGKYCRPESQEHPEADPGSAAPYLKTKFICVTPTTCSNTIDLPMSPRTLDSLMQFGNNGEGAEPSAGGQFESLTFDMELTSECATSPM
Tyrosine-protein kinase JAK2 (Homo sapiens), sequence (O60674 whole entry, the tested form may be a part): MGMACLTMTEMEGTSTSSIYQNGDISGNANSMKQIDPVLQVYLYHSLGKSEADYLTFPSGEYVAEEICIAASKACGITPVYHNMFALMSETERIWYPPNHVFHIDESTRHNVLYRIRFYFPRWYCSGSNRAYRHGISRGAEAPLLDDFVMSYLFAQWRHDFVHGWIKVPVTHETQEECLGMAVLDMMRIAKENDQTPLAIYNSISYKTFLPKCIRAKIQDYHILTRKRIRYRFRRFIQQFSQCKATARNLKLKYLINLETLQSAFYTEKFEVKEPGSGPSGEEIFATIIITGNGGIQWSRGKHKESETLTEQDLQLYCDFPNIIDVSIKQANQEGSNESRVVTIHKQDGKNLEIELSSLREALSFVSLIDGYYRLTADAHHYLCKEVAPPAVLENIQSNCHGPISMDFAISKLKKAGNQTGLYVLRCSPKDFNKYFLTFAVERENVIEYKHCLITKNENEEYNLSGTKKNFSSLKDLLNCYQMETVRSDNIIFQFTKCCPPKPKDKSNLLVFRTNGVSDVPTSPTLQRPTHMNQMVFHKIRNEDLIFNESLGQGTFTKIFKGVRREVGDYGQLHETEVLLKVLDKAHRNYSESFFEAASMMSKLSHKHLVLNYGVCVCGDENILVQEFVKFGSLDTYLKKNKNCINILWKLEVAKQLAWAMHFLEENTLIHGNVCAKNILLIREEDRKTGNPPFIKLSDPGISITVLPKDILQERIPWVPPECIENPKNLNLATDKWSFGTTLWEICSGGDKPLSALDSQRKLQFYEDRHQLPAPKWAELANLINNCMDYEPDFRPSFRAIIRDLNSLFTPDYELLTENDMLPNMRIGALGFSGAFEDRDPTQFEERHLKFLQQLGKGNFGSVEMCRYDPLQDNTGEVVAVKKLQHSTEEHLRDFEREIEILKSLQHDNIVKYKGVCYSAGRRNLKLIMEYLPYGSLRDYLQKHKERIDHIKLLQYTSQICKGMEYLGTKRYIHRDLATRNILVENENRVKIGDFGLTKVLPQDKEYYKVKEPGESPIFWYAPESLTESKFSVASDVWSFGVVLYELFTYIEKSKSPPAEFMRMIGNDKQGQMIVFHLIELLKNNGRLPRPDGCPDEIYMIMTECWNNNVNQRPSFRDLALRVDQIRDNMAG

| inhibition [2] | inhibition [4] [%] | inhibition [5] | IC50 [7] [µM] | inhibition [9] [%] | Activity [10] [%] | inhibition [13] [%] | Compound | inhibition [1] | inhibition [3] | Activity [6] | Activity [8] | Activity [11] | Activity [12] | Activity [14] | Activity [15] |
| --- | --- | --- | --- | --- | --- | --- | --- | --- | --- | --- | --- | --- | --- | --- | --- |
| Active | 50 | Dose-dependent effect | 5.8 | 50 | 84 |  | Cc1ccc(S(=O)(=O)N(CC(=O)N(Cc2ccc(C3CCCCC3)cc2)c2ccc(C(=O)O)c(O)c2)Cc2ccccc2C(F)(F)F)cc1 | Dose-dependent effect | Dose-dependent effect | Active | Non-toxic | Active |  |  |  |
| Active |  | Dose-dependent effect | 10.9 |  |  | 50 | O=C(O)c1ccc(N(Cc2ccc(C3CCCCC3)cc2)C(=O)CN(Cc2ccccc2C(F)(F)F)S(=O)(=O)c2c(F)c(F)c(F)c(F)c2F)cc1O | Dose-dependent effect | Dose-dependent effect |  |  |  | Active | Active | Active |
